Results from ChEMBL document CHEMBL3046806, “Synthesis and herbicidal activity of novel 3-aminocarbonyl-2-oxazolidinethione derivatives containing a substituted pyridine ring” (2006).
Active and inactive are the calls of the source. The calls are words filed in the database; no cut-off is given here.

Columns and labels:
Echinochloa crus-galli [1] = test: Herbicidal activity against Echinochloa crus-galli (barnyard grass) assessed as induction of yellow symptoms of leaves 7 days post compound treatment; assay type: functional, organism-based
Echinochloa crus-galli [2] = test: Herbicidal activity against Echinochloa crus-galli (barnyard grass) assessed as growth inhibition rate at 100 mg/L 7 days post compound treatment; assay type: functional; settings: 168 h, read-out: GI
Outline: (§1)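 Compound dissolved in DMF and diluted to the test concentration with water containing emulsifier 0201 (anionic/nonionic surfactant, 0.1 g L-1). Seeds were sown once the agar cooled and kept at 24 ± 1 °C under 3000 lx light for 7 days. Read-out was root growth inhibition (%) versus control, in three replicates of 150 seeds per species per concentration.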

Digitaria sanguinalis = test: Herbicidal activity against Digitaria sanguinalis (hairy crabgrass) assessed as growth inhibition rate at 100 mg/L 7 days post compound treatment; assay type: functional; settings: 168 h, read-out: GI; outline: as §1
[3] = test system: Brassica rapa subsp. oleifera; test: Herbicidal activity against Brassica rapa subsp. oleifera assessed as growth inhibition rate at 100 mg/L 7 days post compound treatment; assay type: functional; settings: 168 h, read-out: GI; outline: as §1
Sorghum bicolor = test: Herbicidal activity against Sorghum bicolor assessed as growth inhibition rate at 100 mg/L 7 days post compound treatment; assay type: functional; settings: 168 h, read-out: GI; outline: as §1
Echinochloa crus-galli [4] = test: Herbicidal activity against Echinochloa crus-galli (barnyard grass) assessed as induction weed albinism 7 days post compound treatment; assay type: functional, organism-based
Eclipta prostrata = test: Herbicidal activity against Eclipta prostrata assessed as growth inhibition rate at 100 mg/L 7 days post compound treatment; assay type: functional; settings: 168 h, read-out: GI; outline: as §1
Cucumis sativus = test: Herbicidal activity against Cucumis sativus (cucumber) assessed as growth inhibition rate at 100 mg/L 7 days post compound treatment; assay type: functional; settings: 168 h, read-out: GI; outline: as §1

Row | Compound | Activity (Echinochloa crus-galli [1]) | inhibition of growth at 100 µg/mL (Echinochloa crus-galli [2]) | inhibition of growth at 100 µg/mL (Digitaria sanguinalis) | inhibition of growth at 100 µg/mL [3] | inhibition of growth at 100 µg/mL (Sorghum bicolor) | Activity (Echinochloa crus-galli [4]) | inhibition of growth at 100 µg/mL (Eclipta prostrata) | inhibition of growth at 100 µg/mL (Cucumis sativus)
1 | C[C@@H]1[C@H](c2ccncc2)OC(=S)N1C(=O)Nc1ccccc1[N+](=O)[O-] (relative stereo) | Active | 60% | 70% | 50% | 70% | Active | 80% | 20%
2 | C[C@@H]1[C@H](c2ccncc2)OC(=S)N1C(=O)NC1CCCCC1 (relative stereo) | Active | 90% | 80% | 80% | 30% | Active | 85% | 20%
3 | CCOc1ccc([C@@H]2OC(=S)N(C(=O)Nc3ccccc3OCC)[C@@H]2C)cn1 (relative stereo) | Active | 50% | 80% | 0% | 0% | Active | 20% | 0%
4 | CCOc1ccccc1NC(=O)N1C(=S)O[C@@H](c2ccc(Cl)nc2)[C@H]1C (relative stereo) | Active | 90% | 80% | 90% | 70% | Active | 90% | 90%
5 | C[C@@H]1[C@H](c2ccc(OCC(F)(F)F)nc2)OC(=S)N1C(=O)NC1CCCCC1 (relative stereo) | Active | 80% | 70% | 40% | 60% | Active | 80% | 40%
6 | C[C@@H]1[C@H](c2ccccn2)OC(=S)N1C(=O)NC1CCCCC1 (relative stereo) | Active | 70% | 70% | 0% | 0% | Active | 80% | 0%
